The text below walks through data of ChEMBL document CHEMBL1821697, “Design and synthesis of brain penetrant selective JNK inhibitors with improved pharmacokinetic properties for the prevention of neurodegeneration” (Bioorg Med Chem Lett, 2011).

The IC50 is the concentration that gives 50% inhibition. In general, Papp A→B refers to the apparent permeability from the apical to the basolateral side of a cell layer. A word on the efflux ratio: it is a quotient of directional permeabilities that is used to spot active efflux.

The nature of data set [1]: Oxidative metabolic stability in mouse liver microsomes assessed as compound remaining at 1 uM after 30 mins. Type of data set: ADME, Microsome. The settings on record: read-out: Stability. The method in brief: (§1)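 Test compound was incubated with mouse, rat or human liver microsomes for 30 min. The read-out is percent of parent compound remaining.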
In data set [2] the target is Mitogen-activated protein kinase 10 (Homo sapiens, UniProt P53779). The data set can be described thus: Inhibition of recombinant JNK3 using ser73 of c-jun as substrate preincubated for 15 mins measured after 60 mins by TR-FRET assay. The gist of the method:
(§2)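 Recombinant JNK enzyme assay run at 10 µM ATP. IC50 values are means of at least three experiments.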
On the technique in general: In TR-FRET formats the signal depends on donor and acceptor labels being close together.

The nature of data set [3]: Oxidative metabolic stability in human liver microsomes assessed as compound remaining at 1 uM after 30 mins. Particulars: read-out: Stability. It counts as ADME, Microsome. The method in brief: as §1
Data set [4] is described as follows: Oxidative metabolic stability in rat liver microsomes assessed as compound remaining at 1 uM after 30 mins. It counts as ADME, Microsome. The settings on record: read-out: Stability. The method in brief:
as §1
(Liver microsomes are vesicles of endoplasmic reticulum, rich in cytochrome P450 enzymes.)

In data set [5] the target is Mitogen-activated protein kinase 9 (Homo sapiens, UniProt P45984). Briefly: Inhibition of recombinant JNK2 using ser73 of c-jun as substrate preincubated for 15 mins measured after 60 mins by TR-FRET assay. The method in brief:
as §2

Data set [6] deals with Mitogen-activated protein kinase 8 (Homo sapiens, UniProt P45983). The data set can be described thus: Inhibition of recombinant JNK1 using ser73 of c-jun as substrate preincubated for 15 mins measured after 60 mins by TR-FRET assay. The gist of the method: as §2
The target of data set [7] is Mitogen-activated protein kinase 1 (Homo sapiens, UniProt P28482). The data set can be described thus: Inhibition of recombinant ERK2 using Ser383 of Elk-1 as substrate preincubated for 15 mins measured after 60 mins by TR-FRET assay.
A short description of data set [8]: Apparent permeability from apical to basolateral side of MDCK2 cells at 5 uM after 120 mins by LC/MS/MS method. It counts as ADME, cell-based, Canis lupus familiaris, MDCK-II. Particulars: dog, MDCK.
Data set [9] concerns MDR1. Briefly: Efflux ratio of permeability across MDCK2 expressing MDR1 at 5 uM after 120 mins by LC/MS/MS method. It counts as ADME, Canis lupus familiaris, MDCK-II. The settings on record: dog, MDCK-MDR1.
Data set [10] deals with Mitogen-activated protein kinase 14 (Homo sapiens, UniProt Q16539). The data set can be described thus: Inhibition of recombinant p38alpha Thr69/71 of ATF-2 as substrate preincubated for 15 mins measured after 60 mins by TR-FRET assay.
Mitogen-activated protein kinase 14, sequence (Q16539 whole entry): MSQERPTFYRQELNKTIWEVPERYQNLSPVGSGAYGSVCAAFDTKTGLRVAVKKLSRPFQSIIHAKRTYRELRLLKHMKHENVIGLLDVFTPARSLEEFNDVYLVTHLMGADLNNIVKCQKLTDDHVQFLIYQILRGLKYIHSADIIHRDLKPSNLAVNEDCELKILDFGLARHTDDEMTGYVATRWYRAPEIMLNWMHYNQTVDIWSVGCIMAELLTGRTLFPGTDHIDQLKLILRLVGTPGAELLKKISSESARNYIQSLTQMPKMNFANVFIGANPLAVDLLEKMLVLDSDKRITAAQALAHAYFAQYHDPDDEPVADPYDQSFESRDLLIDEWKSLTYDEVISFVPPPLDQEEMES

Mitogen-activated protein kinase 9, sequence (P45984 whole entry): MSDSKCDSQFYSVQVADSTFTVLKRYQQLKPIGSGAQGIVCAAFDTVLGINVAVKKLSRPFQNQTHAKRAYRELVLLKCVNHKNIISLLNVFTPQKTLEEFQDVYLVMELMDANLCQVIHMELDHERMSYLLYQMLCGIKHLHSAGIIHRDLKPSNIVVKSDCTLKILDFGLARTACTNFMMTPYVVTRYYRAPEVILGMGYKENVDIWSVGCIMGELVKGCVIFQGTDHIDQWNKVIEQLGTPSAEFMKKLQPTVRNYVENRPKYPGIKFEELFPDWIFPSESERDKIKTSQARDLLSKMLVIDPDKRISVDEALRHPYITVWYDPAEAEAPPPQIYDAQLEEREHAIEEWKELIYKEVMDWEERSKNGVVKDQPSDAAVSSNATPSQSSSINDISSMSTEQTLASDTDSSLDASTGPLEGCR
Mitogen-activated protein kinase 10, sequence (P53779 whole entry): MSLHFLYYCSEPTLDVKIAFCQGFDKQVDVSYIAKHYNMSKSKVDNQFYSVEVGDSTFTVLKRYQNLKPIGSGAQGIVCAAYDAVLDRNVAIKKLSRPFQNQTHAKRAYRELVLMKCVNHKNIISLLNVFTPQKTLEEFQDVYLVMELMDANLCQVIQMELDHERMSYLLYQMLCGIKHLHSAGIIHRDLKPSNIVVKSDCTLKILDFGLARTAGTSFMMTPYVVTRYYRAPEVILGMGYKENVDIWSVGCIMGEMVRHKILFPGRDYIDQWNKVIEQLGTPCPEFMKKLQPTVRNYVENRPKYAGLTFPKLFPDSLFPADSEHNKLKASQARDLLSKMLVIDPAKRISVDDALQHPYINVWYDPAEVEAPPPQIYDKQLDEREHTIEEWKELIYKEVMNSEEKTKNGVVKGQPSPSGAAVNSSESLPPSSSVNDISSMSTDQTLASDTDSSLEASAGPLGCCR
Mitogen-activated protein kinase 8, sequence (P45983 whole entry): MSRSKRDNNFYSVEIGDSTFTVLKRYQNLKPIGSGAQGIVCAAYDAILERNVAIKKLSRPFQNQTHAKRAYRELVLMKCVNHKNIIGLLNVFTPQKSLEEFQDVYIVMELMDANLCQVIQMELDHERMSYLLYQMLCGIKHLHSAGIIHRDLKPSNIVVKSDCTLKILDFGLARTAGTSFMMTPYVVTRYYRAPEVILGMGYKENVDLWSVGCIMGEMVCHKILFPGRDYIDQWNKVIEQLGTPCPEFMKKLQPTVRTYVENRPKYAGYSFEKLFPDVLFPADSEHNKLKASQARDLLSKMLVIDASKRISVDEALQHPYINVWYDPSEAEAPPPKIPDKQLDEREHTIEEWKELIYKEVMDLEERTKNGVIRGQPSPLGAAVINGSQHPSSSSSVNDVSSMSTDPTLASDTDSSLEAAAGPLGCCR
Mitogen-activated protein kinase 1, sequence (P28482 whole entry): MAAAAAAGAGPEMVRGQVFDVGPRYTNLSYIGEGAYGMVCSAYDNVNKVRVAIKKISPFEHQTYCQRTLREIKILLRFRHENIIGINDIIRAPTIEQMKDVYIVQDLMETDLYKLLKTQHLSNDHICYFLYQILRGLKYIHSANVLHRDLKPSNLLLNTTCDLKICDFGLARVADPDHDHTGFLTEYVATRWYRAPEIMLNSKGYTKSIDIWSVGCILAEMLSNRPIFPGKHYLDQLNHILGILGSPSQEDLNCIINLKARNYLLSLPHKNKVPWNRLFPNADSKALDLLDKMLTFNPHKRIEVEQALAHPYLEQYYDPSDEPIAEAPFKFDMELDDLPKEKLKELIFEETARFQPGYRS

For the molecule `O=C(Cn1c(=O)ccc2cnccc21)Nc1scc(Br)c1-c1ncn[nH]1`, the remaining at 0.5 h, 1 µM in data set [1] was determined as 51%; in [3], 85%; in [4], 60%. For the same molecule, the values for the half-inhibitory concentration (IC50) in data set [2], in data set [5] and in data set [6] were 7 nM, 8 nM and 4 nM, respectively.

On to `O=C(Cc1cccc2ncc(F)cc12)Nc1scc(Br)c1-c1nc[nH]n1`, for which the remaining at 0.5 h, 1 µM was found to be 2% in [1], 39% in [3] and 17% in data set [4]. Moreover, the 50% inhibitory concentration (IC50) in data set [2] came to 30 nM; in data set [5], 92 nM; in data set [6], 17 nM.

On to `O=C(Cn1c(=O)ccn2nccc12)Nc1scc(Br)c1-c1ncn[nH]1`, for which the remaining at 0.5 h, 1 µM in data set [1] was 50%; in data set [3], 72%; in data set [4], 71%. Moreover, the IC50 in data set [2] amounted to 8 nM; in [5], 74 nM; in data set [6], 8 nM.

With `Cn1cnc(-c2c(Br)csc2NC(=O)CN2C(=O)CCc3ncccc32)n1`, the values for the remaining at 0.5 h, 1 µM in data set [1], in [3] and in data set [4] were 33%, 46% and 37%, respectively. In addition, the concentration for half-maximal inhibition (IC50) in [2] worked out at 3 nM; in [5], 13 nM; in [6] it was 1 nM.

On to `O=C(Cn1c(=O)ccn2nc(C(F)(F)F)cc12)Nc1scc(Br)c1-c1ncn[nH]1`, for which the remaining at 0.5 h, 1 µM in data set [1] was found to be 3%; in data set [3], 48%; in data set [4] it was 42%. Also, the concentration for half-maximal inhibition (IC50) in [2] was determined as 14 nM; in [5] it was 36 nM; in data set [6], 3 nM.

For the molecule `O=C(Cn1c(=O)ccc2nc(C(F)(F)F)ccc21)Nc1scc(Br)c1-c1ncn[nH]1`, the remaining at 0.5 h, 1 µM came out at 35% in data set [1], 64% in data set [3] and 2% in data set [4]. Also, the IC50 in data set [2] turned out to be 14 nM; in [5], 38 nM; in data set [6], 8 nM.

Regarding `O=C(Cn1c(=O)ccc2c(C(F)(F)F)cccc21)Nc1scc(Br)c1-c1ncn[nH]1`, the remaining at 0.5 h, 1 µM was 27% in [1], 49% in data set [3] and 1% in [4]. The IC50 in [2] amounted to 71 nM; in [5], 193 nM; in [6], 31 nM.

On to `O=C(Cc1ccc(C(F)(F)F)c2ncccc12)Nc1scc(Cl)c1-c1ncn[nH]1`, for which the results for the remaining at 0.5 h, 1 µM in data set [1], in data set [3] and in [4] were 3%, 32% and 1%, respectively. The IC50 was 183 nM in [2], 24 nM in [5] and 81 nM in [6].

With `O=C(CN1C(=O)CCc2ccccc21)Nc1scc(Br)c1-c1ncn[nH]1`, the remaining at 0.5 h, 1 µM worked out at 0% in data set [1], 24% in data set [3] and 0% in data set [4].

On to `N#Cc1ccc2ccc(=O)n(CC(=O)Nc3scc(Br)c3-c3ncn[nH]3)c2c1`, for which the remaining at 0.5 h, 1 µM in data set [1] was 44%; in [3], 59%; in data set [4], 62%. In addition, the IC50 in data set [2] was 2 nM; in data set [5], 10 nM; in [6], 1 nM.

Regarding `O=C(Cc1ccc(F)c2cnccc12)Nc1scc(Br)c1-c1ncn[nH]1`, the figures for the remaining at 0.5 h, 1 µM in data set [1], in [3] and in [4] were 34%, 44% and 5%, respectively. Also, the figures for the IC50 in data set [2], in data set [5] and in data set [6] were 24 nM, 68 nM and 16 nM, respectively.

Consider `O=C(CN1C(=O)CCc2ncccc21)Nc1scc(Br)c1-c1ncco1`, for which the results for the remaining at 0.5 h, 1 µM in [1], in data set [3] and in data set [4] were 0%, 11% and 0%, respectively. The results for the IC50 in data set [2], in data set [5] and in [6] were 6 nM, 66 nM and 7 nM, respectively.

Turning to `O=C(Cc1cc(C(F)(F)F)cc2ncccc12)Nc1scc(Br)c1-c1nnc[nH]1`, the values for the remaining at 0.5 h, 1 µM in data set [1], in data set [3] and in [4] were 3%, 31% and 16%, respectively. Besides, the IC50 in data set [2] came to 280 nM; in [5], 337 nM; in data set [6] it was 178 nM.

Take `O=C(CN1C(=O)CCc2ncccc21)Nc1scc(Br)c1-c1nccs1`: the results for the remaining at 0.5 h, 1 µM in data set [1], in [3] and in [4] were 0%, 3% and 0%, respectively. Moreover, the figures for the IC50 in data set [2], in data set [5] and in data set [6] were 15 nM, 145 nM and 13 nM, respectively.

With `N#Cc1csc(NC(=O)CN2C(=O)CCc3ncccc32)c1-c1nccs1`, the remaining at 0.5 h, 1 µM in [1] came out at 7%; in data set [3], 16%; in data set [4], 1%. Besides, the IC50 turned out to be 11 nM in data set [2], 62 nM in [5] and 10 nM in data set [6].

In the case of `O=C(Cn1c(=O)ccc2cc(OC(F)(F)F)ccc21)Nc1scc(Br)c1-c1ncn[nH]1`, the remaining at 0.5 h, 1 µM is 16% in data set [1], 64% in [3] and 39% in data set [4]. Moreover, the IC50 in data set [2] was determined as 6 nM; in [5] it was 12 nM; in [6], 2 nM.

`O=C(Cc1cc(F)cc2ncccc12)Nc1scc(Br)c1-c1ncn[nH]1`: the remaining at 0.5 h, 1 µM in data set [1] is 5%; in data set [3] it was 42%; in data set [4], 18%. The IC50 is 41 nM in data set [2], 140 nM in data set [5] and 14 nM in data set [6].

As to `N#Cc1ccc2c(ccc(=O)n2CC(=O)Nc2scc(Br)c2-c2ncn[nH]2)c1`, the IC50 in [7] is > 50000 nM; in data set [2] it was 2 nM; in data set [5] it was 10 nM; in [10] it was > 50000 nM; in data set [6] it was 1 nM. For the same molecule, the figures for the remaining at 0.5 h, 1 µM in [1], in [3] and in [4] were 60%, 69% and 46%, respectively. Moreover, the Papp A→B at 2 h, 5 µM in data set [8] stood at 3.43 ×10⁻⁶ cm/s. For the same molecule, the efflux ratio at 2 h, 5 µM in data set [9] was 4.18.

In the case of `N#Cc1csc(NC(=O)Cn2c(=O)ccc3cc(C(F)(F)F)ccc32)c1-c1ncco1`, the remaining at 0.5 h, 1 µM is 4% in [1], 24% in data set [3] and 2% in data set [4]. For the same molecule, the IC50 worked out at 8 nM in [2], 29 nM in [5] and 4 nM in data set [6].

Consider `N#Cc1csc(NC(=O)Cn2c(=O)ccc3cc(C(F)(F)F)ccc32)c1-c1cscn1`, for which the values for the remaining at 0.5 h, 1 µM in data set [1], in [3] and in data set [4] were 17%, 32% and 8%, respectively. Further, the IC50 in [2] is 8 nM; in data set [5] it was 17 nM; in data set [6], 2 nM.

Turning to `O=C(Cc1cccc2ncc(C(F)(F)F)cc12)Nc1scc(Br)c1-c1nc[nH]n1`, the remaining at 0.5 h, 1 µM was found to be 3% in [1], 37% in data set [3] and 20% in data set [4]. Besides, the IC50 in data set [2] amounted to 52 nM; in data set [5], 164 nM; in data set [6], 21 nM.

For the molecule `O=C(Cn1c(=O)ccc2ccc(OC(F)(F)F)cc21)Nc1scc(Br)c1-c1ncn[nH]1`, the remaining at 0.5 h, 1 µM was found to be 10% in data set [1], 29% in [3] and 26% in data set [4]. The IC50 in data set [2] was found to be 19 nM; in data set [5] it was 68 nM; in data set [6], 11 nM.

Regarding `N#Cc1csc(NC(=O)Cn2c(=O)ccc3cc(C(F)(F)F)ccc32)c1-c1nccs1`, the figures for the remaining at 0.5 h, 1 µM in data set [1], in data set [3] and in data set [4] were 52%, 75% and 76%, respectively. The IC50 was determined as 9 nM in [2], 53 nM in [5] and 7 nM in data set [6].

`N#Cc1csc(NC(=O)CN2C(=O)CCc3ncccc32)c1-c1nc[nH]n1`: the remaining at 0.5 h, 1 µM is 84% in data set [1], 80% in data set [3] and 81% in data set [4]. Besides, the IC50 worked out at 6 nM in data set [2], 18 nM in data set [5] and 5 nM in data set [6].

`O=C(Cn1c(=O)ccc2ccc(C(F)(F)F)cc21)Nc1scc(Br)c1-c1ncn[nH]1`: the remaining at 0.5 h, 1 µM in data set [1] was determined as 29%; in data set [3] it was 44%; in [4], 25%. For the same molecule, the IC50 in data set [2] is 9 nM; in data set [5], 21 nM; in data set [6], 6 nM.

For `O=C(Cn1c(=O)ccc2cnc(C(F)(F)F)cc21)Nc1scc(Br)c1-c1ncn[nH]1`, the remaining at 0.5 h, 1 µM in data set [1] was 43%; in data set [3], 77%; in [4], 43%. Moreover, the IC50 is 6 nM in data set [2], 21 nM in data set [5] and 4 nM in data set [6].
